According to ChEMBL document CHEMBL1148440, “4-(tetralin-1-yl)- and 4-(naphthalen-1-yl)alkyl derivatives of 1-cyclohexylpiperazine as sigma receptor ligands with agonist sigma2 activity” (J Med Chem, 2004):

Columns and labels:
[1] = target: T1, Serotonin 3 (5-HT3) receptor (Rattus norvegicus, UniProt P35563+Q9JJ16); assay: In vitro binding affinity at serotonin 5-hydroxytryptamine 3 receptor in rat cortex by [3H]granisetron displacement.
T1 sequence (P35563 whole entry): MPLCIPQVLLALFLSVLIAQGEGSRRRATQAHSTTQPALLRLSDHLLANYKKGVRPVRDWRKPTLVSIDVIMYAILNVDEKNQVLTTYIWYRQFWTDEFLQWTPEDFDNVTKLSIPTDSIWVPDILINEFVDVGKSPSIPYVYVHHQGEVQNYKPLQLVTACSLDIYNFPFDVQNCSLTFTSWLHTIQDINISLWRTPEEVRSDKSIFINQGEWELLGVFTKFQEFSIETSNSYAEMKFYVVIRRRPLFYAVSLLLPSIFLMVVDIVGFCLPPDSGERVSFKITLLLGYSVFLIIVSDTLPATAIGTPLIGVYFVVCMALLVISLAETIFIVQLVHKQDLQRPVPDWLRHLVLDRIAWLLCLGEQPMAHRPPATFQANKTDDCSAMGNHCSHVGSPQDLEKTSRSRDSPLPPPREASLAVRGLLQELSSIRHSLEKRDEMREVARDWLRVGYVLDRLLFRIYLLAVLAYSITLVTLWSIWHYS
T1 sequence (Q9JJ16 whole entry): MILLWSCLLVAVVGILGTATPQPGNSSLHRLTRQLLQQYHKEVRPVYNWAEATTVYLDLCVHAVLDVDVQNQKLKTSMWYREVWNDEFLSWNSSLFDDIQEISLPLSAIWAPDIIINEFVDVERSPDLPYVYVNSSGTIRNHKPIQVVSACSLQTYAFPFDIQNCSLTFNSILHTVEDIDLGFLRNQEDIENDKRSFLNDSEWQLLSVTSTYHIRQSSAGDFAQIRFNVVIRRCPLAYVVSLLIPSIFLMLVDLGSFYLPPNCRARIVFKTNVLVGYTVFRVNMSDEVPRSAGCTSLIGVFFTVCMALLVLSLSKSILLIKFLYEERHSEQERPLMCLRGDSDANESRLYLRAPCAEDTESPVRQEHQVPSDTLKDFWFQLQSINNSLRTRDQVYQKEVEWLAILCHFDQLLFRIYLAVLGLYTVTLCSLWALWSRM
Method in brief: (§1)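 Competition binding was run with radioligand displacement: [3H]spiroperidol for D2-like, [3H]prazosin for α1 and [3H]granisetron for 5-HT3. D2 values are the mean of three independent experiments.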

[2] = target: T2, Adrenergic receptor alpha-1 (Rattus norvegicus, UniProt P15823+P23944+P43140); assay: In vitro binding affinity at alpha-1 adrenergic receptor in rat cortex by [3H]prazosin displacement.; method in brief: as §1
T2 sequence (P15823 whole entry): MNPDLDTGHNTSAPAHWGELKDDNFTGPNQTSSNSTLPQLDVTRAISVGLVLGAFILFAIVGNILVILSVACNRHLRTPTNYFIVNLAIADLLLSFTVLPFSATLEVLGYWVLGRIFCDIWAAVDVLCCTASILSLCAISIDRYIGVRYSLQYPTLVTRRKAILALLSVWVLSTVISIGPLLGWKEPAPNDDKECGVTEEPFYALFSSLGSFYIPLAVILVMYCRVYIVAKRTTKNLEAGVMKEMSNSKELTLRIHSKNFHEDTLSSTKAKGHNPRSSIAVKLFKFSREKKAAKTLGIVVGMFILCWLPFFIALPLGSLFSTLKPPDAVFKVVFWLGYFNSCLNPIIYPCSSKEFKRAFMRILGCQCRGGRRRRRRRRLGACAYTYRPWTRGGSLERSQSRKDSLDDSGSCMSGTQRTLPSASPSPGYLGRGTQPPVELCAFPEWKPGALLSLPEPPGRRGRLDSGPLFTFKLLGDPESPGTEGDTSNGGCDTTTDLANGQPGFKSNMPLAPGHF
T2 sequence (P23944 whole entry): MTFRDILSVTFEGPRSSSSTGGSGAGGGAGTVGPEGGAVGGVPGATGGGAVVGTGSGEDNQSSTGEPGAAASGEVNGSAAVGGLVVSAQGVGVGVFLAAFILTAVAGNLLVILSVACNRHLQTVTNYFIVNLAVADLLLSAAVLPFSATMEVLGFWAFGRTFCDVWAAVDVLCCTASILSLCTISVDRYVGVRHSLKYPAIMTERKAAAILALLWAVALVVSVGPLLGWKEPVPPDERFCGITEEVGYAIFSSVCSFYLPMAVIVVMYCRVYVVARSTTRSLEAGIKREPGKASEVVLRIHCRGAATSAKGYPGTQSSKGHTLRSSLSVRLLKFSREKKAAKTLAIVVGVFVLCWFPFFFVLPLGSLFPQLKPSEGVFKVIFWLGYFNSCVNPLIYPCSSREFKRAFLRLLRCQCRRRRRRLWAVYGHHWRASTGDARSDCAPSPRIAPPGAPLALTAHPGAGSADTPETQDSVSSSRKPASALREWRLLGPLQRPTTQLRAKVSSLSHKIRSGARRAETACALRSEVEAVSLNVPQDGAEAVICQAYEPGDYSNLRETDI
T2 sequence (P43140 whole entry): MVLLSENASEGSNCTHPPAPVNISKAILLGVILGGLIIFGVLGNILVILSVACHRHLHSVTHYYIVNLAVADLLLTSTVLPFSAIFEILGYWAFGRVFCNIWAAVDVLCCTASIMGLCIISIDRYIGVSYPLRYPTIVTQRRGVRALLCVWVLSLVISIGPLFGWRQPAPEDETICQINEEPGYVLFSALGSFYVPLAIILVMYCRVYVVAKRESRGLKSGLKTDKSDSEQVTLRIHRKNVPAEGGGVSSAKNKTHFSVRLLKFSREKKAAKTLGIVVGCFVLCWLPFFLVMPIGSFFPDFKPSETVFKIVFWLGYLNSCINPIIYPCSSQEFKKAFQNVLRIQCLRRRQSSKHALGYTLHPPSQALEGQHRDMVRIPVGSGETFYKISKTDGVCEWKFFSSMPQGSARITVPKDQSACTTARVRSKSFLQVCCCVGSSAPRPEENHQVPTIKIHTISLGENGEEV

Sigma 2 receptor [3] = assay: In vitro binding affinity at opioid sigma-2 receptor in rat liver membranes by [3H]-DTG displacement in the presence of 1 uM (+)-pentazocine.; assay type: cell membranes, Membrane
[4] = target: Sigma non-opioid intracellular receptor 1 (Homo sapiens) (UniProt Q99720); assay: Binding affinity ratio of sigma 2 receptor to that of sigma 1 receptor
Chain of Sigma non-opioid intracellular receptor 1 (Homo sapiens) (Q99720 whole entry): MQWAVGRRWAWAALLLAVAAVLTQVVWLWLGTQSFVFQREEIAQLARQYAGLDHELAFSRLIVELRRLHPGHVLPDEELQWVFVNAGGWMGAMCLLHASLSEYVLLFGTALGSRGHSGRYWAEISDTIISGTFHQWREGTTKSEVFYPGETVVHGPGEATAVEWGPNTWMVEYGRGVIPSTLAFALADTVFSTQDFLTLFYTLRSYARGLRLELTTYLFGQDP
Method in brief: (§2)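 Sigma-1 binding used guinea pig brain membranes without cerebellum with (+)-[3H]pentazocine. […] IC50 came from 6–9 drug concentrations in two or three experiments with duplicate samples, then converted to apparent Ki. Ratios are computed from these Ki values.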

Cavia porcellus [5] = species: Cavia porcellus; assay: Inhibition of electrically stimulated contractions of the isolated guinea pig badder.; assay type: functional
D(2) dopamine receptor = D(2) dopamine receptor (Rattus norvegicus, UniProt P61169); assay: In vitro binding affinity at Dopamine receptor D2 in rat striatum by [3H]spiroperidol displacement.; assay type: tissue-based; method in brief: as §1
Chain of D(2) dopamine receptor (P61169 whole entry): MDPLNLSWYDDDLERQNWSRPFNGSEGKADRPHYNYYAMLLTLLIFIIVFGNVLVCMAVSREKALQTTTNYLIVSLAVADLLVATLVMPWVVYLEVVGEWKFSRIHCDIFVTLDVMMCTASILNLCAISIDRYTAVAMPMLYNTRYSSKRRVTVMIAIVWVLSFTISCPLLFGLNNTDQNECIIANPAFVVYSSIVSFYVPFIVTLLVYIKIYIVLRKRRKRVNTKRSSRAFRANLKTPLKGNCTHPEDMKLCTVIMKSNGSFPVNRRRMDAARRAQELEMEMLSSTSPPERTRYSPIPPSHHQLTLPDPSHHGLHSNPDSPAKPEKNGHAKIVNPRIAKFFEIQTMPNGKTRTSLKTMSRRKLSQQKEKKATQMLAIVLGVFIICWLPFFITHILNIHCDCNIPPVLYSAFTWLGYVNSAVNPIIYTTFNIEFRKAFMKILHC

[6] = target: Sigma non-opioid intracellular receptor 1 (Homo sapiens) (UniProt Q99720); assay: Binding affinity ratio of sigma 1 receptor to that of sigma 2 receptor; method in brief: as §2
Cavia porcellus [7] = species: Cavia porcellus; assay: Inhibition of electrically stimulated contractions of the isolated guinea pig badder at 30 uM.; assay type: functional
Sigma 2 receptor [8] = assay: In vitro binding affinity at opioid sigma-2 receptor in rat liver membranes by [3H]DTG displacement in the presence of 1 uM (+)-pentazocine.; assay type: cell membranes, Membrane

Row | Structure (SMILES) | Ki [1] | Ki [2] | Ki (Sigma 2 receptor [3]) | Ratio [4] | EC50 (Cavia porcellus [5]) | Ki (D(2) dopamine receptor) | Ratio [6] | inhibition at 30 µM (Cavia porcellus [7]) | Ki (Sigma 2 receptor [8])
1 | COc1ccc2c(c1)CCCC2CCCN1CCN(C2CCCCC2)CC1 (stereo unspecified) | > 700 nM | > 7500 nM | 5.42 nM | 15 | – | – | – | – | –
2 | COc1cccc2c1CCCC2CCN1CCN(C2CCCCC2)CC1 (stereo unspecified) | > 700 nM | > 7500 nM | 21.1 nM | 13 | 16100 nM | 1620 nM | – | – | –
3 | Cc1ccccc1NC(=N)Nc1ccccc1C [DITOLYLGUANIDINE] | – | – | – | – | 6900 nM | – | – | – | –
4 | Oc1ccc2c(c1)CCCC2CCCN1CCN(C2CCCCC2)CC1 (stereo unspecified) | > 700 nM | > 7500 nM | 1.12 nM | 1.6 | – | – | – | – | –
5 | COc1cccc2c1CCCC2CCCN1CCN(C2CCCCC2)CC1 (stereo unspecified) | > 700 nM | > 7500 nM | 0.34 nM | – | 2620 nM | 604 nM | – | – | –
6 | COc1cccc2c1CCCC2CN1CCN(C2CCCCC2)CC1 (stereo unspecified) | > 700 nM | > 7500 nM | 16.4 nM | 53 | 11500 nM | 4260 nM | – | – | –
7 | COc1cccc2c1CCC[C@H]2CCCN1CCN(C2CCCCC2)CC1 | > 700 nM | > 7500 nM | 8.65 nM | – | 1750 nM | – | – | – | –
8 | COc1cccc2c1CCCC2CCCCN1CCN(C2CCCCC2)CC1 (stereo unspecified) | > 700 nM | > 7500 nM | 3.58 nM | – | 9940 nM | 3670 nM | – | – | –
9 | c1ccc2c(c1)CCCC2CCCCN1CCN(C2CCCCC2)CC1 (stereo unspecified) | > 700 nM | > 7500 nM | 14.6 nM | – | – | – | – | – | –
10 | COc1cccc2c1CCC[C@@H]2CCCN1CCN(C2CCCCC2)CC1 | > 700 nM | > 7500 nM | 2.09 nM | – | 1500 nM | – | – | – | –
11 | c1ccc2c(CCCCCN3CCN(C4CCCCC4)CC3)cccc2c1 | – | – | 0.57 nM | – | 2950 nM | – | 4.2 | – | –
12 | COc1cccc2c(CCCN3CCN(C4CCCCC4)CC3)cccc12 | > 700 nM | > 7500 nM | 9.24 nM | – | – | – | – | – | –
13 | COc1cccc2c1CCCC2CCCCCN1CCN(C2CCCCC2)CC1 (stereo unspecified) | > 700 nM | > 7500 nM | 0.35 nM | – | 4900 nM | 2450 nM | 4.3 | – | –
14 | c1ccc2c(c1)CCCC2CCCN1CCN(C2CCCCC2)CC1 (stereo unspecified) | > 700 nM | > 7500 nM | 0.68 nM | 1.1 | – | – | – | – | –
15 | c1ccc(CCN2CCCCC2)cc1 | > 700 nM | > 7500 nM | 194 nM | – | – | – | 1.6 | 41% | –
16 | COc1cccc2c1CCCC2CCCCCCN1CCN(C2CCCCC2)CC1 (stereo unspecified) | > 700 nM | > 7500 nM | 103 nM | 34 | 25300 nM | 3480 nM | – | – | –
17 | COc1ccc2c(c1)C(CCCN1CCN(C3CCCCC3)CC1)CCC2 (stereo unspecified) | > 700 nM | > 7500 nM | 1.22 nM | – | – | 479 nM | 7.4 | – | –
18 | c1ccc2c(CCCCN3CCN(C4CCCCC4)CC3)cccc2c1 | > 700 nM | > 7500 nM | 30.5 nM | 139 | – | – | – | – | –
19 | Oc1cccc2c1CCCC2CCCN1CCN(C2CCCCC2)CC1 (stereo unspecified) | > 700 nM | > 7500 nM | 2.66 nM | – | – | – | – | – | –
20 | c1ccc2c(CCCN3CCN(C4CCCCC4)CC3)cccc2c1 | > 700 nM | > 7500 nM | 0.69 nM | – | 1820 nM | – | 3.1 | – | –
21 | c1ccc2c(c1)CCCC2CCCCCN1CCN(C2CCCCC2)CC1 (stereo unspecified) | > 700 nM | > 7500 nM | 7.85 nM | 5.4 | – | – | – | – | –
22 | COc1cccc2c1CCCC2N1CCN(C2CCCCC2)CC1 (stereo unspecified) | > 700 nM | > 7500 nM | – | 20 | 6970 nM | 1160 nM | – | – | 7.9 nM
